# Compounds with a hit are over-represented: about 0.89% of the library has one in this group of screens.
# XiGFP reactiv = X-chromosome reactivation activator. XiGFP mouse fibroblasts, % GFP-positive cells imaging, 3 d; cells co-treated with 5-aza-dC sensitizer; scaled so ellipticine positive control = 100%. activation, % at 7.58 µM. 360,000 compounds, 0.055% hits. AID 743238;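 active = mean normalized replicate activation at least 10% and every replicate at or above 10%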;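 note: 0% = median of on-plate neutral control wells and 100% = ellipticine 6 µM median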
#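 Schedule: 3 d treatment, 15 min room-temperature fixation; system: 68-5-11 XiGFP fibroblast line; buffer or medium: DMEM plus 5-aza-dC sensitizer; control set: ellipticine 6 µM positive control; compound: one concentration, pinned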
# T cell modulator = modulates CD8 T cell binding to vesicles; 2C CD8+ T cell-vesicle binding, flow cytometry; stronger effect = lower value; response (vesicle binding), % at 7 µM; 330,000 compounds, 0.068% hits; AID 2052;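 active = response, share of CD8 T cells binding vesicles, and their 90th percentile fluorescence all below set limits, cut at about 80% in these data, passing the limit was not always enough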;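 note: values below 100% mean blocked vesicle binding to the CD8+ T cells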
#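 Test system: purified 2C TCR transgenic mouse naive CD8+ T cells. Probe or stimulus: QL9-peptide-loaded Drosophila micro-vesicles bearing Ld, ICAM-1 and B7-1. Incubation: binding step 1.5 h, 37 °C, antibody labelling 20 min, ice. Measured by: flow cytometry of vesicle-bound cells.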
# Arrestin-AP2 inh = inhibitors of human beta-arrestin and AP2 interaction; FITC-arrestin peptide / GST-AP2 beads, flow cytometry; AP2 beta2 appendage carries R879A mutation; inhibition, % at 10 µM; 340,000 compounds, 0.31% hits; AID 504490;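 active = inhibition above a set limit, near 3 SD of compounds lacking own fluorescence, cut at about 54% in these data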;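 note: plate controls were DMSO wells for no effect and 5 µM unlabelled arrestin peptide for full effect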
#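 Test system: GST-tagged AP2 beta2-adaptin appendage (R879A) on 4 µm glutathione beads; also added: fluorescein-tagged arrestin peptide at 50 nM final; timing: 12 min plus 1 h, RT; signal: flow cytometry, FL1 (488/535 nm); read-out: percent drop in bead-associated FITC signal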
# NTR1 ag = agonists of human neurotensin receptor NTR1 | activation, % at 20 µM | 330,000 compounds, 0.17% hits | P30989 | NTR1-U2OS beta-arrestin-GFP spot imaging, agonist mode;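 active = activation at or above 40% of the spot to cytoplasm intensity ratio, with at least 20 cells analyzed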;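 note: 0% = DMSO without peptide and 100% = 100 nM NTR1 peptide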
# V-ATPase pHluor = alters yeast V-ATPase proton transport; S. cerevisiae, pHLuorin cytosolic pH fluorescence; response, % at 10 µM; 350,000 compounds, 0.37% hits; in the data active = response mostly above about 7.3%, no sharp cut-off; inactive = mostly below about 5.4%; note: actives read high
# MIN6 prolif = induces beta-cell replication in MIN6 cells; MIN6 cells proliferation, ATPlite luminescence, 48 h; cells starved in 0.2% serum; 100% = growth in 10% serum; proliferation, % at 10 µM; 330,000 compounds, 0.29% hits;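 active = compounds whose signal lies at least 3.5 SD above the mean of all wells on their plate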;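 note: 0% = DMSO-treated cells in low-serum medium and 100% = 10% serum control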
# Arr-AP2 CP1 = human beta-arrestin and AP2 interaction inhibition, cherry pick. shares compounds with Arrestin-AP2 inh. GST-AP2 beads, FITC arrestin peptide binding, flow cytometry; GST-fused beta2-adaptin appendage, R879A mutant. inhibition, % at 10 µM. 1,300 compounds, 2% hits;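 active = inhibition above a set limit, roughly 3 SD of non-fluorescent compound noise, cut at about 38% in these data; inactive = inhibition at or below that limit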;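 note: loss of bead fluorescence from 50 nM FITC arrestin peptide bound to appendage; 0% = negative control wells and 100% = excess unlabelled arrestin peptide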
# Target sequence (P63010 whole entry, looked up, the tested form may be a part, one chain of several): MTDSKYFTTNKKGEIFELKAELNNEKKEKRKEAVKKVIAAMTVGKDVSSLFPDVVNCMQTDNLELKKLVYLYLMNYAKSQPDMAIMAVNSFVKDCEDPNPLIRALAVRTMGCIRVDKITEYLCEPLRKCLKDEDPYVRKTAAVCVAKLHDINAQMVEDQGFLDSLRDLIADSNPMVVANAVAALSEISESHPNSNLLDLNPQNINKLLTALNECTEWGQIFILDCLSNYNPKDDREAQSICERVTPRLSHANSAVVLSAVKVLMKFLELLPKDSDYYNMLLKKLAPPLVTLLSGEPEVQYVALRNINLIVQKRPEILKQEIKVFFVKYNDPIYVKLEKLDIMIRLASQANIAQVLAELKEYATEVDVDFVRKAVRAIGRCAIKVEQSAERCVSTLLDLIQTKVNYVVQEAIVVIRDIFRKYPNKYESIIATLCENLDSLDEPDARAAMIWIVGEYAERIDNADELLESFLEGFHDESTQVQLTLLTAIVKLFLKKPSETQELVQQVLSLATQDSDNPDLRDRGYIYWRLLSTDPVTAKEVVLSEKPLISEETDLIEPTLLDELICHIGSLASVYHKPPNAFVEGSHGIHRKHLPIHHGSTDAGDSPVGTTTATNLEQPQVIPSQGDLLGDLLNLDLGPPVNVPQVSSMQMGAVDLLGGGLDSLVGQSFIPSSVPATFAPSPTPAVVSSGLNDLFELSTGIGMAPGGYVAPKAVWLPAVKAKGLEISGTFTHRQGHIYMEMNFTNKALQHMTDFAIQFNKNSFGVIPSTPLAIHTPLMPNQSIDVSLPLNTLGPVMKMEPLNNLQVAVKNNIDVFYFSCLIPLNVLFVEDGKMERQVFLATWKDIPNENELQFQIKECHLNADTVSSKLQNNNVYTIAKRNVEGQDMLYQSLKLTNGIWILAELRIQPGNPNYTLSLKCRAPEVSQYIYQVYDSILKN
# GST GSH counter = GST-GSH bead binding interference, counter-screen. shares compounds with Arrestin-AP2 inh. GST-fluorescein binding to GSH beads, fluorescence. inhibition, % at 10 µM. 1,300 compounds, 2% hits;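 active = inhibition above 50%, about 3 SD of the inhibition seen with non-fluorescent compounds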;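 note: fluorescein maleimide labelled GST captured on 4 micron glutathione beads; higher means more loss of bead fluorescence from quenching or blocked binding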
# * hit, by the source's call; i = inactive; x = no result shown.
SMILES,XiGFP reactiv,T cell modulator,Arrestin-AP2 inh,NTR1 ag,V-ATPase pHluor,MIN6 prolif,Arr-AP2 CP1,GST GSH counter
O=C(NCCN1CCOCC1)C1CCC(=O)N1Cc1ccccc1Cl (centres undefined),x,215,12,1,-2,-1,10,-2
COc1ccc(-c2nc(CS(=O)CC(=O)NC3CCC(C)CC3)c(C)o2)cc1OC (centres undefined),0,296,54*,0,0,0,-11,0
O=C(NC1CCCCC1)N(Cc1cc2cc3c(cc2[nH]c1=O)OCCO3)CC1CCCO1 (centres undefined),x,302,-2,1,-1,-2,-9,-1
O=C(Cn1c(=O)[nH]c2ccccc2c1=O)Nc1ccc2c(c1)OCCO2,0,62,6,-2,0,-4,-2,-10
CC1=NNC(=O)/C1=C\c1cn(-c2ccccc2)nc1-c1ccc(F)cc1,x,x,42,x,-6,x,x,x
CC(C)Cn1c(N)c(C(=O)COC(=O)c2cccn2C)c(=O)n(C)c1=O,0,158,31,0,2,-2,-7,-2
Cc1cccn2cc(-c3ccc(NC(=O)Cc4ccccc4)cc3)nc12,0,324,96*,-2,0,4,-1,-1
O=C(CNC(=O)c1ccccc1Br)NCC(c1ccco1)N1CCCCC1 (centres undefined),0,x,66*,x,10,x,3,-10
CCCc1cc(=O)[nH]c(SCC(=O)N(CCC#N)c2ccc3c(c2)OCCO3)n1,0,x,-10,0,1,-3,x,x
CC(C)Cn1c(N)c(C(=O)COC(=O)c2ccccc2Cl)c(=O)n(C)c1=O,0,634,-17,5,0,-2,6,-3
C[C@@H]1CN([C@H](C)CO)C(=O)c2cccc(NC(=O)c3ccc(-c4nccs4)cc3)c2O[C@@H]1CN(C)S(=O)(=O)c1cn(C)cn1,0,x,x,x,x,x,x,x
Cc1ccc(CN2C(=O)CCC2C(=O)NCCCN2CCOCC2)cc1 (centres undefined),x,521,92*,0,3,1,5,-1
COc1ccccc1CNC(=O)C[C@H]1C[C@@H]2c3cc(NC(=O)c4cccnc4)ccc3O[C@@H]2[C@@H](CO)O1,0,x,x,x,x,x,x,x
CCOc1ccc(NC(=S)N2CCN(S(=O)(=O)c3ccccc3)CC2)cc1,0,495,58*,0,2,-3,-15,-8
O=C(NCc1ccco1)c1cc(S(=O)(=O)N2CCCC2)ccc1Cl,0,352,54*,-1,-3,-2,1,-15
COc1ccc(-c2cnc3c(c2)C(=O)N([C@H](C)CO)C[C@H](C)[C@@H](CN(C)C(=O)Cc2cccnc2)O3)cc1,0,x,x,x,x,x,x,x
CC[C@H](C)[C@@H]1NC(=O)c2cc([N+](=O)[O-])cc(F)c2NCCCC[C@@H](C(N)=O)NC(=O)[C@H](CC(N)=O)NC1=O,0,121,-7,1,-2,-4,x,x
COc1ccc(NC(=O)N(C)C[C@@H]2Oc3c(NC(=O)NC4CCCCC4)cccc3C(=O)N([C@H](C)CO)C[C@@H]2C)cc1,-1,x,x,x,x,x,x,x
Cc1ccc(C2Nc3cccc4cccc(c34)N2)s1,0,304,87*,1,0,-6,9,10
CC(=O)Nc1cccc(C(=O)OCC(=O)NC(=O)NC2CCCC2)c1,0,x,x,x,-1,x,x,x
O=S(=O)(c1cccc(-c2cn3cccnc3n2)c1)N1CCCCCC1,x,152,61*,1,2,-2,-1,-4
COc1ccc(OC)c(CN2CCN(C(=O)CCC(=O)c3cccs3)CC2)c1,0,402,55*,2,3,-3,0,0
N=c1c2cn[nH]c2nc(SCC(=O)c2ccc(Br)cc2)n1-c1ccc(Br)cc1,0,276,74*,0,1,-2,-3,0
C/C=C/c1ccc2c(c1)O[C@@H](CN(C)C(=O)C1CC1)[C@@H](C)CN([C@@H](C)CO)S2(=O)=O,-1,x,x,x,x,x,x,x
CCCCSc1ncnc2[nH]ncc12,0,530,64*,1,11,1,16,-5
SMILES,XiGFP reactiv,T cell modulator,Arrestin-AP2 inh,NTR1 ag,V-ATPase pHluor,MIN6 prolif,Arr-AP2 CP1,GST GSH counter
COc1cc2c(cc1NC(=O)COc1ccccc1OC)oc1ccccc12,x,493,-2,3,0,-2,-5,2
Cc1ccc(NC(=O)c2cccnc2)cc1S(=O)(=O)N1CCOCC1,1,224,-15,-1,2,-4,2,-10
Cc1ccc(-c2nc(NC(=O)c3ccc(S(=O)(=O)N(CCC#N)CCC#N)cc3)sc2-c2ccccc2)cc1,0,283,63*,-1,-3,0,0,-3
Cc1ccc(/C=C2\SC(=S)N(CC3CCCO3)C2=O)o1 (centres undefined),0,598,2,1,-1,-3,x,x
CC(OC(=O)c1ccc(NS(=O)(=O)c2cccs2)cc1)C(=O)N(C)C1CCCCC1 (centres undefined),0,296,4,4,0,-1,x,x
O=C(CNC(=O)c1ccccc1)NCC(c1ccco1)N1CCCC1 (centres undefined),0,227,21,1,3,-4,x,x
CCOC(=O)c1c[nH]c2nc(C)ccc2c1=O,0,201,-18,1,6,1,x,x
COc1ccccc1NS(=O)(=O)c1cccc(C(=O)NCC2(N(C)C)CCCCC2)c1,0,197,3,0,-5,1,-1,-15
COc1ccccc1CNC(=O)COC(=O)c1c(C)nn(-c2ccccc2)c1Cl,0,304,67*,3,-2,5,-13,-2
N#Cc1cccc(-n2nnnc2-c2ccc3c(c2)OCO3)c1,x,298,70*,1,5,-2,-7,-10
COc1ccccc1-c1ccc2c(c1)[C@H]1[C@H](CCN1S(=O)(=O)c1cn(C)cn1)[C@H](CO)N2,0,x,x,x,x,x,x,x
CC1CC(C)CN(C(=O)c2ccc(S(=O)(=O)N3CCCCC3)cc2)C1 (centres undefined),0,246,-5,0,-1,-3,x,x
CCOc1ccc(NC(=O)CN2C(=O)C3CC=CCC3C2=O)cc1 (centres undefined),x,527,6,0,0,-2,x,x
C[C@@H]1CCCCO[C@@H](CN(C)Cc2ccncc2)[C@H](C)CN([C@H](C)CO)C(=O)c2cc(NC(=O)Nc3ccccc3)ccc2O1,0,x,x,x,x,x,x,x
Cc1ccc(C2/C(=C(\O)c3ccc4c(c3)OCCO4)C(=O)C(=O)N2CC2CCCO2)cc1 (centres undefined),0,i,59*,0,-1,5,-1,-4

# Screens (PubChem BioAssay)
